Assay results published in ChEMBL document CHEMBL2086300, “Synthesis and biological evaluation of imidazo[4,5-b]pyridine and 4-heteroaryl-pyrimidine derivatives as anti-cancer agents” (Eur J Med Chem, 2012).
Active and inactive are the calls of the source. The rule behind the calls is not given here.

Tests used:
[1] = biological target: Cyclin-dependent kinase 7/ cyclin H (Homo sapiens, UniProt P50613); assay: Inhibition of CDK7/cyclin-H by radiometric assay; assay type: protein-complex assay
Summary of the method: (§1)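 Radiometric kinase assay run as an outsourced profiling service. IC50 taken from 10-point dose-response curves. Apparent Ki calculated from IC50 and the kinase-specific Km(ATP). Data are means of two replicates.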

[2] = biological target: Cyclin-dependent kinase 1/cyclin B1 (Homo sapiens, UniProt P06493); assay: Inhibition of CDK1/cyclin B by radiometric assay; assay type: protein-complex assay; summary of the method: as §1
Chain of Cyclin-dependent kinase 1/cyclin B1 (P06493 whole entry): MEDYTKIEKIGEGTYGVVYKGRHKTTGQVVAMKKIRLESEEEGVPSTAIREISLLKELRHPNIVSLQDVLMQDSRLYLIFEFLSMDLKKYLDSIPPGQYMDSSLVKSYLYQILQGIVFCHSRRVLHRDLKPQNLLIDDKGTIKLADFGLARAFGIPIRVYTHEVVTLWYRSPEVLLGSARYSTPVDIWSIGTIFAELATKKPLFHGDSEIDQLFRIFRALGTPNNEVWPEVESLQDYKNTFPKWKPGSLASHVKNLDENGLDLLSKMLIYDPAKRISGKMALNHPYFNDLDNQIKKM
Chain of Cyclin-dependent kinase 1/cyclin B1 (P14635 whole entry, further chain): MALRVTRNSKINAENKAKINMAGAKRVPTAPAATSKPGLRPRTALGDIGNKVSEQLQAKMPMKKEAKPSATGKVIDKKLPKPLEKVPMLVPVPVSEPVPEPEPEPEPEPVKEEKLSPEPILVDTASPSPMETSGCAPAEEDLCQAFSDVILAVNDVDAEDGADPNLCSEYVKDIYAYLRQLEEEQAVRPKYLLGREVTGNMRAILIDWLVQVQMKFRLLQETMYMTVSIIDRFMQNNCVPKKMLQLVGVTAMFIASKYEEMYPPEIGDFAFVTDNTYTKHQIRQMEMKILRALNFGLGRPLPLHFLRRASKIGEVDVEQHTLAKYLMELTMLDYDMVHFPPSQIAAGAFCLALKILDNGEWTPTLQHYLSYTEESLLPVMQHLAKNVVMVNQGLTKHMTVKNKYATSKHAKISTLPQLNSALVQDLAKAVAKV

[3] = test system: MCF7; assay: Antiproliferative activity against human MCF7 cells after 72 hrs by MTT assay; assay type: functional; settings: MCF7, 72 h
Summary of the method: (§2)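 HCT-116 and MCF-7 cells kept in RPMI-1640 plus 10% FBS. Cells exposed to compound for 72 h and read by MTT. GI50 obtained by non-linear regression.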

[4] = biological target: CDK9/cyclin T1 (Homo sapiens, UniProt P50750); assay: Inhibition of CDK9/cyclin-T1 by radiometric assay; assay type: protein-complex assay; summary of the method: as §1
Chain of CDK9/cyclin T1 (O60563 whole entry): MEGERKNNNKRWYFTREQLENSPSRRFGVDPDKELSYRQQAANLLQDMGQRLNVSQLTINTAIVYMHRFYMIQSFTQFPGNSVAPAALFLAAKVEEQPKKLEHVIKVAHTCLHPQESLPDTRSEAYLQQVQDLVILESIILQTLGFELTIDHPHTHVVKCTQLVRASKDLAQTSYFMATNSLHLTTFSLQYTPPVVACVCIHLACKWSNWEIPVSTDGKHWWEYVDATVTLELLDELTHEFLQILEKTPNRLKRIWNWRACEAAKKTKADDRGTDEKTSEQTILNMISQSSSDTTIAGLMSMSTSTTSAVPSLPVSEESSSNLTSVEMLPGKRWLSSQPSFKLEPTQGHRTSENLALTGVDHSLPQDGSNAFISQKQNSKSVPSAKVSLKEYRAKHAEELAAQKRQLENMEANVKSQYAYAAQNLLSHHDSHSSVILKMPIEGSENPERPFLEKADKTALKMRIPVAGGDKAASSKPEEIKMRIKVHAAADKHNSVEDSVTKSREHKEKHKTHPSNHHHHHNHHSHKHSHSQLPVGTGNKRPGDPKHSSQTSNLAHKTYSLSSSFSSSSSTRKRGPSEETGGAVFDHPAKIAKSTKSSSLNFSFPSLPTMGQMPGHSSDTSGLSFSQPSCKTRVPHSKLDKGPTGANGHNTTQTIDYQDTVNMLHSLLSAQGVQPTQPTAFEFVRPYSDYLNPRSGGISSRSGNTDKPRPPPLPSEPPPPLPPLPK
Chain of CDK9/cyclin T1 (P50750 whole entry): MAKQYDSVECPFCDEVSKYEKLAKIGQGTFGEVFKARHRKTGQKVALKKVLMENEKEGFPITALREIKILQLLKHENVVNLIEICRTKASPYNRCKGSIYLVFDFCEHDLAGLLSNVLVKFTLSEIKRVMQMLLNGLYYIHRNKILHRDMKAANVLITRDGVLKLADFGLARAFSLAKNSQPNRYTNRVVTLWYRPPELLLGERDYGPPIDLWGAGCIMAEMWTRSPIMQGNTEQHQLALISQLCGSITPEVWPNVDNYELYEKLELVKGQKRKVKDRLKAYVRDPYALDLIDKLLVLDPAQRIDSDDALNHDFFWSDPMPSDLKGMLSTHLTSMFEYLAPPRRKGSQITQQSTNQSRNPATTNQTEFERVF

[5] = test system: HCT-116; assay: Antiproliferative activity against human HCT116 cells after 72 hrs by MTT assay; assay type: functional; settings: HCT-116, 72 h; summary of the method: as §2
[6] = biological target: CDK9/cyclin T1 (Homo sapiens) (UniProt O60563+P50750); assay: Inhibition of CDK9/cyclin-T1 in human HCT116 cells assessed as RNAPII CTD phosphorylation at Ser-2 at 5 to 50 uM after 24 hrs by Western blotting analysis; assay type: cell-based; settings: HCT-116
Summary of the method: (§3)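 HCT-116 cells cultured with 5, 25 or 50 µM for 24 h. Lysates analysed by western blot, with β-actin as internal control.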

[7] = test system: HCT-116; assay: Cell cycle arrest in human HCT116 cells at 5 times GI50 after 24 hrs by propidium iodide staining based flow cytometry; assay type: functional
Summary of the method: (§4)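 HCT-116 cells treated for 24 h at GI50, 5 × GI50 or 10 × GI50 multiples. Cells fixed and stained with propidium iodide, then DNA content read by flow cytometry. Pre-G1 fraction taken as the dead-cell population.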

[8] = biological target: Cyclin-dependent kinase 7/ cyclin H (Homo sapiens) (UniProt P51946+P50613); assay: Inhibition of CDK7/cyclin-H in human HCT116 cells assessed as RNAPII CTD phosphorylation at Ser-5 at 5 to 50 uM after 24 hrs by Western blotting analysis; assay type: cell-based; settings: HCT-116; summary of the method: as §3
[9] = test system: HCT-116; assay: Induction of apoptosis in human HCT116 cells assessed as induction of PARP cleavage at 5 to 50 uM after 24 hrs Western blot analysis; assay type: functional, cell-based; summary of the method: as §3
[10] = test system: HCT-116; assay: Cell cycle arrest in human HCT116 cells assessed as accumulation at pre-G1 phase at 10 times GI50 after 24 hrs by propidium iodide staining based flow cytometry; assay type: functional; summary of the method: as §4
[11] = test system: HCT-116; assay: Cell cycle arrest in human HCT116 cells at GI50 after 24 hrs by propidium iodide staining based flow cytometry; assay type: functional; summary of the method: as §4
[12] = test system: HCT-116; assay: Induction of apoptosis in human HCT116 cells assessed as increase of caspase-3/7 activity at GI50 after 24 hrs; assay type: functional, cell-based
[13] = test system: HCT-116; assay: Induction of apoptosis in human HCT116 cells assessed as down-regulation of Mcl-1 level at 5 to 50 uM after 24 hrs Western blot analysis; assay type: functional, cell-based; summary of the method: as §3
[14] = test system: HCT-116; assay: Induction of apoptosis in human HCT116 cells assessed as increase of caspase-3/7 activity at 5 to 10 times GI50 after 24 hrs; assay type: functional, cell-based
[15] = Selectivity ratio of Ki for CDK1/cyclin B to Ki for CDK9/cyclin-T1
Summary of the method: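 Ratio of apparent Ki values for CDK1/cyclin B and CDK9/cyclin-T1. Each Ki comes from a radiometric assay, converted from 10-point-curve IC50 using Km(ATP), mean of two replicates.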

Chain of Cyclin-dependent kinase 7/ cyclin H (P51946 whole entry): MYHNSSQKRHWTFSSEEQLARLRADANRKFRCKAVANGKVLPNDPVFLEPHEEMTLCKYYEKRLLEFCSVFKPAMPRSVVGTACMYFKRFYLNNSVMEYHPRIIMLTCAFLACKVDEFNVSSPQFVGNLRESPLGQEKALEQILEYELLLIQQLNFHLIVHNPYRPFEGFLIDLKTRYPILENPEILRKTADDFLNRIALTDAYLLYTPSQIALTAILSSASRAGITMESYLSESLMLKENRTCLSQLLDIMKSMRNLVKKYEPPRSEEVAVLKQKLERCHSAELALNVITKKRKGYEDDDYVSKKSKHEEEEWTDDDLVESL
Chain of Cyclin-dependent kinase 7/ cyclin H (P50613 whole entry): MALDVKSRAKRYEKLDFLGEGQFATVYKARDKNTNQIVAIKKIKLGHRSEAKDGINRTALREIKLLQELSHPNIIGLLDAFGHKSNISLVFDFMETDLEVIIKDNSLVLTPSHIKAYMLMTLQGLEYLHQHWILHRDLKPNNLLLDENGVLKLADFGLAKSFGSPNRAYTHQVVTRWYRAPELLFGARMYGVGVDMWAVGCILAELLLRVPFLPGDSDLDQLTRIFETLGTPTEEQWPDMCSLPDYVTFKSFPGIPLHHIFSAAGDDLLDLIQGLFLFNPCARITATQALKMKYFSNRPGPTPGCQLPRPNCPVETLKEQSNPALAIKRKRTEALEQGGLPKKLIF

| GI50 [3] | GI50 [5] | SMILES | other results |
| --- | --- | --- | --- |
| 4.26 µM | 7.95 µM | CCCn1nc(-c2ccnc(Nc3cccc(S(N)(=O)=O)c3)n2)c2ccccc21 | Ki [1]: > 5 µM; Ki [2]: 0.945 µM; Ki [4]: 0.285 µM |
| 0.88 µM | 6.34 µM | CCc1nn(-c2ccnc(Nc3ccc(S(N)(=O)=O)cc3)n2)c2ncccc12 |  |
| 6.1 µM | 8.64 µM | Cc1ccc(Nc2nccc(-c3nn(C)c4ccccc34)n2)cc1 |  |
| 2.28 µM | 2.05 µM | CCn1nc(-c2ccnc(Nc3ccc(S(N)(=O)=O)cc3)n2)c2ccccc21 | Ki [1]: > 5 µM; Ki [2]: 0.055 µM; Ki [4]: 0.253 µM |
| 8.91 µM | 8.43 µM | Cn1nc(-c2ccnc(Nc3ccc(O)cc3)n2)c2ccccc21 |  |
| 24.2 µM | 41.7 µM | O=[N+]([O-])c1cccc(Nc2nc3ncccc3n2Cc2ccccc2)c1 |  |
| 24 µM | 4.06 µM | CCn1nc(-c2ccnc(Nc3ccc([N+](=O)[O-])cc3)n2)c2ccccc21 |  |
| 7.83 µM | 8.73 µM | Cn1nc(-c2ccnc(Nc3ccc(Cl)cc3)n2)c2ccccc21 |  |
| 19.9 µM | 24.8 µM | Cc1nn(-c2ccnc(Nc3cccc(S(N)(=O)=O)c3)n2)c2ncccc12 |  |
| 3.34 µM | 5.45 µM | CCCn1nc(-c2ccnc(Nc3ccc(O)cc3)n2)c2ccccc21 |  |
| 59.1 µM | 87.3 µM | COc1ccc(Nc2nc3ncccc3n2Cc2ccccc2)cc1 |  |
| 43.5 µM | 36.3 µM | Clc1cccc(Nc2nc3ncccc3n2Cc2ccccc2)c1 |  |
| 8.64 µM | 8.84 µM | Cc1nn(-c2ccnc(Nc3ccc(S(N)(=O)=O)cc3)n2)c2ncccc12 |  |
| 0.58 µM | 0.49 µM | Cn1nc(-c2ccnc(Nc3cccc([N+](=O)[O-])c3)n2)c2ccccc21 |  |
| 2.27 µM | 1.98 µM | Cn1nc(-c2ccnc(Nc3cccc(S(N)(=O)=O)c3)n2)c2ccccc21 | Ki [1]: > 5 µM; Ki [2]: 0.061 µM; Ki [4]: 0.098 µM |
| 11.8 µM | 8.22 µM | Cn1nc(-c2ccnc(Nc3ccc([N+](=O)[O-])cc3)n2)c2ccccc21 |  |
| 5.56 µM | 0.75 µM | NS(=O)(=O)c1cccc(Nc2nccc(-n3ncc4ccccc43)n2)c1 | Ki [1]: > 5 µM; inhibition [6]: Active; Ki [2]: 0.053 µM; Activity [7]: inactive; inhibition [8]: inactive; Activity [9]: Active; Activity [10]: Active; Activity [11]: inactive; Activity [12]: Active; Activity [13]: Active; Ki [4]: 0.017 µM; Activity [14]: Active |
| 2.31 µM | 2.82 µM | CCn1nc(-c2ccnc(Nc3cccc([N+](=O)[O-])c3)n2)c2ccccc21 |  |
| 0.59 µM | 6.74 µM | CCCn1nc(-c2ccnc(Nc3ccc(S(N)(=O)=O)cc3)n2)c2ccccc21 | Ki [1]: > 5 µM; Ki [2]: 0.127 µM; Ki [4]: 0.176 µM |

| GI50 [3] | GI50 [5] | SMILES | other results |
| --- | --- | --- | --- |
| 51.8 µM | 60.2 µM | c1ccc(Cn2c(Nc3ccccc3)nc3cccnc32)cc1 |  |
| 5.97 µM | 6.4 µM | Cn1nc(-c2ccnc(Nc3cccc(Cl)c3)n2)c2ccccc21 |  |
| 48 µM | 59.5 µM | Clc1ccc(Nc2nc3ncccc3n2Cc2ccccc2)cc1 |  |
| 5.27 µM | 8.28 µM | NS(=O)(=O)c1cccc(Nc2nccc(-c3nn(Cc4cccnc4)c4ccccc34)n2)c1 | Ki [1]: > 5 µM; Ki [2]: 4.53 µM; Ratio Ki [15]: 14; Ki [4]: 0.314 µM |
| 7.26 µM | 9.01 µM | CCn1nc(-c2ccnc(Nc3cccc(S(N)(=O)=O)c3)n2)c2ccccc21 | Ki [1]: > 5 µM; Ki [2]: 0.471 µM; Ki [4]: 0.154 µM |
| 78.7 µM | 77.7 µM | Brc1cccc(Nc2nc3ncccc3n2Cc2ccccc2)c1 |  |
| 0.94 µM | 2.28 µM | Cn1nc(-c2ccnc(Nc3ccc(S(N)(=O)=O)cc3)n2)c2ccccc21 | Ki [1]: > 5 µM; Ki [2]: 0.096 µM; Ki [4]: 0.14 µM |
| 2.63 µM | 5.13 µM | NS(=O)(=O)c1ccc(Nc2nccc(-c3nn(Cc4cccnc4)c4ccccc34)n2)cc1 | Ki [1]: > 5 µM; Ki [2]: 0.287 µM; Ki [4]: 0.207 µM |
| 6.93 µM | 14.6 µM | NS(=O)(=O)c1cccc(Nc2nccc(-n3ncc4cccnc43)n2)c1 |  |
| 52.5 µM | 72.6 µM | Oc1ccc(Nc2nc3ncccc3n2Cc2ccccc2)cc1 |  |
| 33.5 µM | 36.6 µM | CCn1nc(-c2ccnc(Nc3cccc(O)c3)n2)c2ccccc21 |  |
| 1.87 µM | 0.59 µM | NS(=O)(=O)c1ccc(Nc2nccc(-n3ncc4ccccc43)n2)cc1 | Ki [1]: 0.328 µM; Ki [2]: 0.028 µM; Ki [4]: 0.091 µM |
| 28.2 µM | 17.2 µM | Cn1nc(-c2ccnc(Nc3cccc(O)c3)n2)c2ccccc21 |  |
| 52.5 µM | 64.7 µM | c1ccc(Cn2c(Nc3ccccc3)nc3ncccc32)cc1 |  |
| 27.8 µM | 40.4 µM | Cc1ccc(Nc2nc3ncccc3n2Cc2ccccc2)cc1[N+](=O)[O-] |  |
| 9.15 µM | 9.42 µM | Cc1cccc(Nc2nccc(-c3nn(C)c4ccccc34)n2)c1 |  |
| 5.78 µM | 5.29 µM | CCn1nc(-c2ccnc(Nc3ccc(O)cc3)n2)c2ccccc21 |  |
| 7.02 µM | 8.04 µM | NS(=O)(=O)c1ccc(Nc2nccc(-n3ncc4cccnc43)n2)cc1 |  |
| 73.2 µM | 65.1 µM | CCc1nn(-c2ccnc(Nc3cccc(S(N)(=O)=O)c3)n2)c2ncccc12 |  |
